Laboratory results: ChEMBL document CHEMBL1772977, “Synthesis and biological evaluation of novel 4-benzylpiperazine ligands for sigma-1 receptor imaging” (Bioorg Med Chem, 2011)

Assays:
Heart [1] = assay: Biodistribution in ICR mouse heart at 1 uCi, iv after 240 mins postinjection; type: ADME, organism-based; details: in vivo, 4 h
Outline: (§1)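 Female ICR mice (18–22 g, n = 5) received HPLC-purified radiotracer by tail vein (0.1 mL). They were killed by cervical fracture at the stated times. Blood and organs were removed, weighed and gamma-counted. Uptake expressed as percent injected dose per gram of tissue (%ID/g), given as mean with SD.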

Thyroid gland [2] = assay: Biodistribution in ICR mouse thyroid at 1 uCi, iv after 30 mins postinjection; type: ADME, organism-based; details: in vivo, 0.5 h
Outline: (§2)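 Female ICR mice (18–22 g, n = 5) received HPLC-purified radioiodinated tracer by tail vein (0.1 mL, 1 µCi). They were killed by cervical fracture at 15, 30, 60, 120 or 240 min post-injection. Blood and organs were removed, weighed and gamma-counted. Uptake is expressed as %ID/g, mean ± SD, n = 4–5.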

Muscle tissue [3] = assay: Biodistribution in ICR mouse muscle at 1 uCi, iv after 15 mins postinjection; type: ADME, organism-based; details: in vivo, 0.25 h; outline: as §1
Stomach [4] = assay: Biodistribution in ICR mouse stomach at 1 uCi, iv measured per organ after 60 mins postinjection; type: ADME, organism-based; details: in vivo, 1 h; outline: as §2
Blood [5] = assay: Biodistribution in ICR mouse blood at 1 uCi, iv after 120 mins postinjection; type: ADME, organism-based; details: in vivo, 2 h; outline: as §1
Mus musculus [6] = assay: Biodistribution in ICR mouse small intestine at 1 uCi, iv after 15 mins postinjection; type: ADME, organism-based; details: in vivo, 0.25 h; outline: as §1
Liver [7] = assay: Biodistribution in ICR mouse liver at 1 uCi, iv after 120 mins postinjection; type: ADME, organism-based; details: in vivo, 2 h; outline: as §1
Lung [8] = assay: Biodistribution in ICR mouse lung at 1 uCi, iv after 240 mins postinjection; type: ADME, organism-based; details: in vivo, 4 h; outline: as §1
[9] = 1-Octanol-sodium phosphate buffer distribution coefficient, log D of the compound at pH 7.4; type: physicochemical
Outline: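 Shake-flask partition of HPLC-purified radiotracer between 1-octanol and 0.05 mol/L sodium phosphate buffer pH 7.4, phases mutually pre-saturated (3 mL each). […] Octanol layer re-distributed until values were consistent. Triplicate, repeated three times.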

Liver [10] = assay: Biodistribution in ICR mouse liver at 1 uCi, iv after 60 mins postinjection; type: ADME, organism-based; details: in vivo, 1 h; outline: as §1
Blood [11] = assay: Biodistribution in ICR mouse blood at 1 uCi, iv after 240 mins postinjection; type: ADME, organism-based; details: in vivo, 4 h; outline: as §1
Liver [12] = assay: Biodistribution in ICR mouse liver at 1 uCi, iv after 240 mins postinjection; type: ADME, organism-based; details: in vivo, 4 h; outline: as §1
Thyroid gland [13] = assay: Biodistribution in ICR mouse thyroid at 1 uCi, iv after 120 mins postinjection; type: ADME, organism-based; details: in vivo, 2 h; outline: as §2
Mus musculus [14] = assay: Biodistribution in ICR mouse small intestine at 1 uCi, iv after 60 mins postinjection; type: ADME, organism-based; details: in vivo, 1 h; outline: as §1
Kidney [15] = assay: Biodistribution in ICR mouse kidney at 1 uCi, iv after 240 mins postinjection; type: ADME, organism-based; details: in vivo, 4 h; outline: as §1
Brain [16] = assay: Biodistribution in ICR mouse brain at 1 uCi, iv after 120 mins postinjection; type: ADME, organism-based; details: in vivo, 2 h; outline: as §1
Brain [17] = assay: Biodistribution in ICR mouse brain at 1 uCi, iv after 60 mins postinjection; type: ADME, organism-based; details: in vivo, 1 h; outline: as §1
Mus musculus [18] = assay: Biodistribution in ICR mouse small intestine at 1 uCi, iv after 240 mins postinjection; type: ADME, organism-based; details: in vivo, 4 h; outline: as §1
Lung [19] = assay: Biodistribution in ICR mouse lung at 1 uCi, iv after 120 mins postinjection; type: ADME, organism-based; details: in vivo, 2 h; outline: as §1
Muscle tissue [20] = assay: Biodistribution in ICR mouse muscle at 1 uCi, iv after 120 mins postinjection; type: ADME, organism-based; details: in vivo, 2 h; outline: as §1
Liver [21] = assay: Biodistribution in ICR mouse liver at 1 uCi, iv after 15 mins postinjection; type: ADME, organism-based; details: in vivo, 0.25 h; outline: as §1
Stomach [22] = assay: Biodistribution in ICR mouse stomach at 1 uCi, iv measured per organ after 15 mins postinjection; type: ADME, organism-based; details: in vivo, 0.25 h
Heart [23] = assay: Biodistribution in ICR mouse heart at 1 uCi, iv after 120 mins postinjection; type: ADME, organism-based; details: in vivo, 2 h; outline: as §1
Mus musculus [24] = assay: Biodistribution in ICR mouse small intestine at 1 uCi, iv after 120 mins postinjection; type: ADME, organism-based; details: in vivo, 2 h; outline: as §1
Mus musculus [25] = assay: Biodistribution in ICR mouse small intestine at 1 uCi, iv after 30 mins postinjection; type: ADME, organism-based; details: in vivo, 0.5 h; outline: as §1
Heart [26] = assay: Biodistribution in ICR mouse heart at 1 uCi, iv after 60 mins postinjection; type: ADME, organism-based; details: in vivo, 1 h; outline: as §1
Stomach [27] = assay: Biodistribution in ICR mouse stomach at 1 uCi, iv measured per organ after 30 mins postinjection; type: ADME, organism-based; details: in vivo, 0.5 h
Kidney [28] = assay: Biodistribution in ICR mouse kidney at 1 uCi, iv after 60 mins postinjection; type: ADME, organism-based; details: in vivo, 1 h; outline: as §1
Stomach [29] = assay: Biodistribution in ICR mouse stomach at 1 uCi, iv measured per organ after 120 mins postinjection; type: ADME, organism-based; details: in vivo, 2 h
Kidney [30] = assay: Biodistribution in ICR mouse kidney at 1 uCi, iv after 30 mins postinjection; type: ADME, organism-based; details: in vivo, 0.5 h; outline: as §1
Thyroid gland [31] = assay: Biodistribution in ICR mouse thyroid at 1 uCi, iv after 60 mins postinjection; type: ADME, organism-based; details: in vivo, 1 h; outline: as §2
Heart [32] = assay: Biodistribution in ICR mouse heart at 1 uCi, iv after 30 mins postinjection; type: ADME, organism-based; details: in vivo, 0.5 h; outline: as §1
Muscle tissue [33] = assay: Biodistribution in ICR mouse muscle at 1 uCi, iv after 240 mins postinjection; type: ADME, organism-based; details: in vivo, 4 h; outline: as §1
Lung [34] = assay: Biodistribution in ICR mouse lung at 1 uCi, iv after 60 mins postinjection; type: ADME, organism-based; details: in vivo, 1 h; outline: as §1
Spleen [35] = assay: Biodistribution in ICR mouse spleen at 1 uCi, iv after 60 mins postinjection; type: ADME, organism-based; details: in vivo, 1 h; outline: as §1
Stomach [36] = assay: Biodistribution in ICR mouse stomach at 1 uCi, iv measured per organ after 240 mins postinjection; type: ADME, organism-based; details: in vivo, 4 h
Brain [37] = assay: Biodistribution in ICR mouse brain at 1 uCi, iv after 240 mins postinjection; type: ADME, organism-based; details: in vivo, 4 h; outline: as §1
Heart [38] = assay: Biodistribution in ICR mouse heart at 1 uCi, iv after 15 mins postinjection; type: ADME, organism-based; details: in vivo, 0.25 h; outline: as §1
Thyroid gland [39] = assay: Biodistribution in ICR mouse thyroid at 1 uCi, iv after 240 mins postinjection; type: ADME, organism-based; details: in vivo, 4 h; outline: as §2
Lung [40] = assay: Biodistribution in ICR mouse lung at 1 uCi, iv after 15 mins postinjection; type: ADME, organism-based; details: in vivo, 0.25 h; outline: as §1
Spleen [41] = assay: Biodistribution in ICR mouse spleen at 1 uCi, iv after 120 mins postinjection; type: ADME, organism-based; details: in vivo, 2 h; outline: as §1
Liver [42] = assay: Biodistribution in ICR mouse liver at 1 uCi, iv after 30 mins postinjection; type: ADME, organism-based; details: in vivo, 0.5 h; outline: as §1
Brain [43] = assay: Biodistribution in ICR mouse brain at 1 uCi, iv after 30 mins postinjection; type: ADME, organism-based; details: in vivo, 0.5 h; outline: as §1
Thyroid gland [44] = assay: Biodistribution in ICR mouse thyroid at 1 uCi, iv after 15 mins postinjection; type: ADME, organism-based; details: in vivo, 0.25 h; outline: as §2
Spleen [45] = assay: Biodistribution in ICR mouse spleen at 1 uCi, iv after 15 mins postinjection; type: ADME, organism-based; details: in vivo, 0.25 h; outline: as §1
Kidney [46] = assay: Biodistribution in ICR mouse kidney at 1 uCi, iv after 120 mins postinjection; type: ADME, organism-based; details: in vivo, 2 h; outline: as §1
Lung [47] = assay: Biodistribution in ICR mouse lung at 1 uCi, iv after 30 mins postinjection; type: ADME, organism-based; details: in vivo, 0.5 h; outline: as §1
Spleen [48] = assay: Biodistribution in ICR mouse spleen at 1 uCi, iv after 30 mins postinjection; type: ADME, organism-based; details: in vivo, 0.5 h; outline: as §1
Muscle tissue [49] = assay: Biodistribution in ICR mouse muscle at 1 uCi, iv after 60 mins postinjection; type: ADME, organism-based; details: in vivo, 1 h; outline: as §1
Blood [50] = assay: Biodistribution in ICR mouse blood at 1 uCi, iv after 15 mins postinjection; type: ADME, organism-based; details: in vivo, 0.25 h; outline: as §1
Brain [51] = assay: Biodistribution in ICR mouse brain at 1 uCi, iv after 15 mins postinjection; type: ADME, organism-based; details: in vivo, 0.25 h; outline: as §1
Kidney [52] = assay: Biodistribution in ICR mouse kidney at 1 uCi, iv after 15 mins postinjection; type: ADME, organism-based; details: in vivo, 0.25 h; outline: as §1
Blood [53] = assay: Biodistribution in ICR mouse blood at 1 uCi, iv after 60 mins postinjection; type: ADME, organism-based; details: in vivo, 1 h; outline: as §1
Blood [54] = assay: Biodistribution in ICR mouse blood at 1 uCi, iv after 30 mins postinjection; type: ADME, organism-based; details: in vivo, 0.5 h; outline: as §1
Muscle tissue [55] = assay: Biodistribution in ICR mouse muscle at 1 uCi, iv after 30 mins postinjection; type: ADME, organism-based; details: in vivo, 0.5 h; outline: as §1
Spleen [56] = assay: Biodistribution in ICR mouse spleen at 1 uCi, iv after 240 mins postinjection; type: ADME, organism-based; details: in vivo, 4 h; outline: as §1

Structure (SMILES): [125I]c1ccc(CN2CCN(Cc3ccc4c(c3)OCO4)CC2)cc1
- Drug uptake (Heart [1]): 0.75 % ID/g
- Drug uptake (Thyroid gland [2]): 2.3 % ID/g
- Drug uptake (Muscle tissue [3]): 2.35 % ID/g
- Drug uptake (Stomach [4]): 1.78 %ID
- Drug uptake (Blood [5]): 0.77 % ID/g
- Drug uptake (Mus musculus [6]): 5.77 % ID/g
- Drug uptake (Liver [7]): 5.08 % ID/g
- Drug uptake (Lung [8]): 2.69 % ID/g
- logD [9]: 2.98
- Drug uptake (Liver [10]): 5.68 % ID/g
- Drug uptake (Blood [11]): 0.72 % ID/g
- Drug uptake (Liver [12]): 3.95 % ID/g
- Drug uptake (Thyroid gland [13]): 1.4 % ID/g
- Drug uptake (Mus musculus [14]): 7.45 % ID/g
- Drug uptake (Kidney [15]): 6.89 % ID/g
- Drug uptake (Brain [16]): 3.75 % ID/g
- Drug uptake (Brain [17]): 4.63 % ID/g
- Drug uptake (Mus musculus [18]): 10.95 % ID/g
- Drug uptake (Lung [19]): 4.91 % ID/g
- Drug uptake (Muscle tissue [20]): 1.06 % ID/g
- Drug uptake (Liver [21]): 9 % ID/g
- Drug uptake (Stomach [22]): 2.32 %ID
- Drug uptake (Heart [23]): 1.24 % ID/g
- Drug uptake (Mus musculus [24]): 10.73 % ID/g
- Drug uptake (Mus musculus [25]): 10.21 % ID/g
- Drug uptake (Heart [26]): 1.71 % ID/g
- Drug uptake (Stomach [27]): 2.12 %ID
- Drug uptake (Kidney [28]): 8.73 % ID/g
- Drug uptake (Stomach [29]): 2.54 %ID
- Drug uptake (Kidney [30]): 9.65 % ID/g
- Drug uptake (Thyroid gland [31]): 1.53 % ID/g
- Drug uptake (Heart [32]): 2.79 % ID/g
- Drug uptake (Muscle tissue [33]): 0.72 % ID/g
- Drug uptake (Lung [34]): 6.29 % ID/g
- Drug uptake (Spleen [35]): 5.7 % ID/g
- Drug uptake (Stomach [36]): 1.68 %ID
- Drug uptake (Brain [37]): 2.09 % ID/g
- Drug uptake (Heart [38]): 3.98 % ID/g
- Drug uptake (Thyroid gland [39]): 1.22 % ID/g
- Drug uptake (Lung [40]): 12.49 % ID/g
- Drug uptake (Spleen [41]): 4.79 % ID/g
- Drug uptake (Liver [42]): 6.39 % ID/g
- Drug uptake (Brain [43]): 4.96 % ID/g
- Drug uptake (Thyroid gland [44]): 6.55 % ID/g
- Drug uptake (Spleen [45]): 6.68 % ID/g
- Drug uptake (Kidney [46]): 7.82 % ID/g
- Drug uptake (Lung [47]): 8.7 % ID/g
- Drug uptake (Spleen [48]): 6.53 % ID/g
- Drug uptake (Muscle tissue [49]): 1.5 % ID/g
- Drug uptake (Blood [50]): 1.34 % ID/g
- Drug uptake (Brain [51]): 5.03 % ID/g
- Drug uptake (Kidney [52]): 12.72 % ID/g
- Drug uptake (Blood [53]): 0.81 % ID/g
- Drug uptake (Blood [54]): 0.88 % ID/g
- Drug uptake (Muscle tissue [55]): 1.78 % ID/g
- Drug uptake (Spleen [56]): 2.83 % ID/g
